Screening results deposited in PubChem by several laboratories.
Rows were chosen to be rich in hits. Some 2.4% of all compounds tested hit in one or more screens of this group.
MT1-MMP act inh: blocks activation of human MT1-MMP | HT1080 RFP-PRO-GFP cells, GFP/RFP ratio fluorescence, overnight; percent of plate control window, DMSO zero | actives 0.061% (n = 360,000) | GFP/RFP ratio change, % at 20 µM | P50281;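 active = GFP/RFP ratio change of at least 30% with cell ATP level not reduced by more than half and red fluorescence within 50% of control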
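Test system: HT1080 RFP-PRO-GFP cells; Benchmarks: DMSO and RFP-L50D-GFP cell wells; Timing: cells overnight before dosing, compound overnight, 37 °C, 5% CO2; Compound: one 20 µM compound dose with 1% DMSO; Read-out: GFP/RFP fluorescence ratio.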
Myeloid diff 2: compounds promoting myeloid differentiation. AID 624256. actives 1% (n = 360,000). calls only at 10 µM. ER-HoxA9 myeloid progenitors, lysozyme-GFP differentiation, flow cytometry;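 active = normalized GFP-positive differentiation at or above the plate's own cutoff, the solvent-only control mean plus 3 SD; inconclusive = no clear call, values can overlap the other calls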;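 also: cells exposed to compound for four days before flow analysis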
CendR NRP1 mod: modulators of CendR peptide binding to human neuropilin-1; FAM-RPARPAR peptide binding to NRP-1, fluorescence polarization; inhibition, % at 25 µM; actives 0.85% (n = 360,000);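 active = inhibition or corrected inhibition above about 18%, plus a signal ratio from 0.5 to 1.5, limit read from the data, passing the limit was not always enough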
Target sequence (O14786 whole entry, looked up): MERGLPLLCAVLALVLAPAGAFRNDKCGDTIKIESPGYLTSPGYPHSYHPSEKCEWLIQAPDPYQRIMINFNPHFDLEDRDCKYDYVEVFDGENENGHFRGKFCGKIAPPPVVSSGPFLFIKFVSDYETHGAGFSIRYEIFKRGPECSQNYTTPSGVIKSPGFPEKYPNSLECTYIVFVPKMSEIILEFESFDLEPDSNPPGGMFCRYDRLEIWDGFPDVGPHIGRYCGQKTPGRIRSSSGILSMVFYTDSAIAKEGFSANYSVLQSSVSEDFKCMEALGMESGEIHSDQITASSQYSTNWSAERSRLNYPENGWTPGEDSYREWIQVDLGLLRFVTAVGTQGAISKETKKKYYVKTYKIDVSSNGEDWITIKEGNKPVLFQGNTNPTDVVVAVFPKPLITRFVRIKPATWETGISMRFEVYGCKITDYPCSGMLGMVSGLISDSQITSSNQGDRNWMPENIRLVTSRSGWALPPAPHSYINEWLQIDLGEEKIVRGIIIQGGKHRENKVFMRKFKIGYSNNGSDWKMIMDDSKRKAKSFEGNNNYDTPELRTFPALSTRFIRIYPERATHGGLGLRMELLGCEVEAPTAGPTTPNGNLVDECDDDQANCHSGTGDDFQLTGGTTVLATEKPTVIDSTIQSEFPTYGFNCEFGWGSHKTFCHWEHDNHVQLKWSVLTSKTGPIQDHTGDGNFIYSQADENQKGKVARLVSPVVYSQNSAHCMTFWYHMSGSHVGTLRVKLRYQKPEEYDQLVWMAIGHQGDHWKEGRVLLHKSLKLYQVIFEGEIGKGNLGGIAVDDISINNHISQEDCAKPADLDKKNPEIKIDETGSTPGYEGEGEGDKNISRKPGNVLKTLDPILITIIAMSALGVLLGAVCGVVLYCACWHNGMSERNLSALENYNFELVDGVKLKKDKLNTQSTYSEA
SENP1 FRET inh: blocks the human SENP1 SUMO protease catalytic domain | actives 0.21% (n = 360,000) | AID 624204 | recombinant SENP1 catalytic domain, CyPet-SUMO1-YPet FRET cleavage | Q9P0U3 | inhibition, % at 10 µM;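 active = inhibition at least 30% at 10 µM, raw YFP signal under a set limit, fluorescence ratio 0.5 to 1.5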;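 also: 0% = enzyme with DMSO and 100% = no enzyme wells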
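Test system: hSENP1 catalytic domain, recombinant; Amount: 20 pM final SENP1 enzyme; Medium: Tris pH 8 buffer plus EDTA, NaCl, BME, BSA, NP40, catalase; Schedule: 50 min enzyme reaction, room temperature, light-protected; Technique: FRET fluorescence in CFP and YFP emission channels; Controls: no-enzyme wells low, DMSO-plus-enzyme wells high control.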
beta cell repl: induces beta-cell replication in MIN6 cells. MIN6 cells proliferation, ATPlite luminescence, 48 h; cells starved in 0.2% serum; 100% = growth in 10% serum. proliferation, % at 10 µM. actives 0.29% (n = 330,000);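 active = compounds whose signal lies at least 3.5 SD above the mean of all wells on their plate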;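 also: 0% = DMSO-treated cells in low-serum medium and 100% = 10% serum control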
DAGLB inhibitor: diacylglycerol lipase beta (human) inhibition. Q8NCG7. HEK293T DAGLB membrane lysate, EnzChek fluorogenic substrate. inhibition, % at 5.17 µM. actives 0.059% (n = 340,000). AID 504411; in the data active = inhibition above about 34%;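 also: 0% = enzyme with vehicle and 100% = wells lacking enzyme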
Starred values were filed as active, the others as inactive.

`CC(=O)Nc1ccc(S(=O)(=O)N2CCN=C2SCc2ccc(C)cc2)cc1` gave MT1-MMP act inh 4, Myeloid diff 2 inactive, CendR NRP1 mod 17, SENP1 FRET inh 1, beta cell repl -3 and DAGLB inhibitor 3.
`O=C(O)c1ccc2c3c(cccc13)C(=O)N(c1ccccc1)C2=O` gave MT1-MMP act inh -12, Myeloid diff 2 inactive, CendR NRP1 mod -9, SENP1 FRET inh -6, beta cell repl -1 and DAGLB inhibitor 0.
CCN(CC)c1ccc(/C=C2\SC(N)=NC2=O)cc1 was read as MT1-MMP act inh -102, Myeloid diff 2 active, CendR NRP1 mod -175, SENP1 FRET inh -25, beta cell repl 3 and DAGLB inhibitor -6.
O=c1[nH]c(=O)n(Cc2ccccc2)c2nc(-c3ccc(Oc4ccc(F)cc4)c([N+](=O)[O-])c3)n(CCO)c12 was read as MT1-MMP act inh -9, Myeloid diff 2 inactive, CendR NRP1 mod 26*, SENP1 FRET inh -2, beta cell repl 0 and DAGLB inhibitor 4.
For C#CCOc1ccc(CNC[C@H]2O[C@@H](n3ccc(N)nc3=O)[C@H](O)[C@@H]2O)cc1 the results were MT1-MMP act inh 0, Myeloid diff 2 inactive, CendR NRP1 mod 5, SENP1 FRET inh -2 and DAGLB inhibitor 5.
`C=CCn1c(Cc2ccc(OCC)cc2)nnc1SCC(N)=O` gave MT1-MMP act inh 0, Myeloid diff 2 active, CendR NRP1 mod -10, SENP1 FRET inh 2, beta cell repl 3 and DAGLB inhibitor -3.
Screening NC(=O)c1c(NC(=O)CSc2nnc(Cc3ccccc3)n2Cc2ccco2)sc2c1CCC2 returned MT1-MMP act inh -3, Myeloid diff 2 inactive, CendR NRP1 mod 2, SENP1 FRET inh -5, beta cell repl -2 and DAGLB inhibitor -2.
`O=C(NCc1ccccc1)C1CCCN(S(=O)(=O)c2ccc(Br)cc2)C1` (stereo unspecified) gave MT1-MMP act inh -9, Myeloid diff 2 inconclusive, CendR NRP1 mod 14, SENP1 FRET inh 0, beta cell repl 0 and DAGLB inhibitor -9.
`N#Cc1ccc(Nc2ccccc2)c(N)c1` gave MT1-MMP act inh 13, Myeloid diff 2 inactive, CendR NRP1 mod -9, SENP1 FRET inh -9, beta cell repl -3 and DAGLB inhibitor -3.
For O=C(COC(=O)c1cnccn1)NCc1ccccc1Cl the results were MT1-MMP act inh 1, Myeloid diff 2 inactive, CendR NRP1 mod -11, SENP1 FRET inh -7 and DAGLB inhibitor 0.
`CCOc1cccc(/C=N/Nc2ccc(S(=O)(=O)N(CC)CC)cn2)c1O` gave MT1-MMP act inh -3, Myeloid diff 2 inconclusive, CendR NRP1 mod -7, SENP1 FRET inh -4, beta cell repl -6 and DAGLB inhibitor 7.
For O=C(Cn1cccc1C(=O)c1ccccc1)NCCC1=CCCCC1 the results were MT1-MMP act inh -1, Myeloid diff 2 inactive, CendR NRP1 mod 23*, SENP1 FRET inh -1, beta cell repl -2 and DAGLB inhibitor -3.
Cc1ccc2oc(=O)c(/C=C(\O)c3cccs3)nc2c1 was read as MT1-MMP act inh -2, Myeloid diff 2 inactive, CendR NRP1 mod 130, SENP1 FRET inh -1, beta cell repl -1 and DAGLB inhibitor 0.
`O=S(=O)(c1ccccc1)N1CCN(c2ncccn2)CC1` gave MT1-MMP act inh 0, Myeloid diff 2 inactive, CendR NRP1 mod -5, SENP1 FRET inh 2, beta cell repl -1 and DAGLB inhibitor -3.
Screening CCN(CC)c1ccc2nc3c4ccccc4c(=O)cc-3oc2c1 returned beta cell repl -2.
For CCO[C@@H]1OC(C(=O)NCc2ccccc2)=C[C@H](C)[C@H]1CCCO the results were MT1-MMP act inh 0, Myeloid diff 2 inactive, CendR NRP1 mod 26*, SENP1 FRET inh 0, beta cell repl 1 and DAGLB inhibitor -1.
COc1cc(NC(=O)CCCNC(=O)Cn2cnc3sc4c(c3c2=O)CCCC4)cc(OC)c1OC was read as MT1-MMP act inh 5, Myeloid diff 2 inconclusive, CendR NRP1 mod 4, SENP1 FRET inh 0, beta cell repl -1 and DAGLB inhibitor -4.
For COc1cccc(-c2nc(CS(=O)(=O)CC(=O)NCc3ccc(Cl)cc3)c(C)o2)c1 the results were MT1-MMP act inh 1, Myeloid diff 2 inactive, CendR NRP1 mod 20*, SENP1 FRET inh 2, beta cell repl -2 and DAGLB inhibitor 0.
Screening CCO[C@@H]1OC(C(=O)NC2CC2)=C[C@H](C(C)(C)C)[C@H]1CCCO returned MT1-MMP act inh 2, Myeloid diff 2 inactive, CendR NRP1 mod 23*, SENP1 FRET inh 0, beta cell repl -4 and DAGLB inhibitor -1.
N#Cc1cc(C(=O)c2cc(F)ccc2O)cn(-c2nccs2)c1=O was read as MT1-MMP act inh -125, Myeloid diff 2 active, CendR NRP1 mod 135, SENP1 FRET inh -26, beta cell repl -2 and DAGLB inhibitor -35.
`CCCCn1c(SCC(=O)OCC)nc2c(sc(=S)n2-c2ccccc2OC)c1=O` gave MT1-MMP act inh 3, Myeloid diff 2 inactive, CendR NRP1 mod -1, SENP1 FRET inh 1, beta cell repl -6 and DAGLB inhibitor -8.
CCOC(=O)c1c2ccc(OCC(=O)NN)cc2n2ccccc12 was read as MT1-MMP act inh -6, Myeloid diff 2 inactive, CendR NRP1 mod 26*, SENP1 FRET inh -28, beta cell repl 3 and DAGLB inhibitor -3.
`Cc1nc(NCc2ccco2)c2cn[nH]c2n1` gave MT1-MMP act inh 3, Myeloid diff 2 inactive, CendR NRP1 mod 28*, SENP1 FRET inh 0 and DAGLB inhibitor -2.
For CCOc1ccc(N=Nc2c(=O)[nH]n3c(=O)c4c([nH]c23)CCCC4)cc1 the results were MT1-MMP act inh 25, Myeloid diff 2 active, CendR NRP1 mod -17, SENP1 FRET inh 8, beta cell repl 2 and DAGLB inhibitor 10.
Screening Cc1cc(/C=N/NC(=O)c2cc3ccccc3o2)c(C)n1C returned MT1-MMP act inh -1, Myeloid diff 2 inactive, CendR NRP1 mod 0, SENP1 FRET inh -11, beta cell repl -3 and DAGLB inhibitor 5.
For CCOc1ccc(-c2cc(C(=O)Nc3cccc(C(F)(F)F)c3)[nH]n2)c(C)c1 the results were MT1-MMP act inh -1, Myeloid diff 2 inactive, CendR NRP1 mod 1 and SENP1 FRET inh 1.
